MrgX1 allo act: positive allosteric modulators of MrgX1, primary screen, HEK293 cells, Fluo-4 calcium flux. FDSS; active compounds read high. B-score at 10 µM. 310,000 tested, 0.63% active;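 active means plate-corrected calcium response at least 3 library SD above typical, normal starting fluorescence, not activating the receptor alone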;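 further: compound read alongside a low EC10 to EC30 dose of BAM8-22 agonist; peak minus trough fluorescence over baseline measured at the second addition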
MrgX1 antagonist: antagonists of human MrgX1 receptor, primary screen, HEK293 cells, Fluo-4 calcium flux; B-score at 10 µM; 310,000 tested, 1.3% active; Mas-related G-protein coupled receptor member X1 (Homo sapiens), Q96LB2; BAM8-22 antagonism; active compounds read low;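 active means calcium-response B-score plate-corrected more than 3 library SD below zero, starting fluorescence within 5 deviations, no agonist response on first addition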;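 further: peak minus trough fluorescence over baseline after final BAM8-22 challenge near maximal dose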
RGS4 inh: RGS4 inhibitors, primary screen, cell-based, HEK293 M3R inducible RGS4, calcium flux; Regulator of G-protein signaling 4 (Homo sapiens), P49798; Fluo-4 calcium flux; active compounds read high; triggered by carbachol at its EC20; B-score at 10 µM; 310,000 tested, 0.45% active; AID 463165, 2010;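 active means B-score, a plate-corrected calcium signal, over three deviations above library mean, with baseline fluorescence within five deviations of library mean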;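 further: RGS4 expression induced by doxycycline in cells with stable M3 receptor; B-score is computed from the integrated fluorescence ratio over baseline after carbachol; higher B-score means a larger calcium signal and so more RGS4 inhibition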
Target sequence (P49798 whole entry, looked up): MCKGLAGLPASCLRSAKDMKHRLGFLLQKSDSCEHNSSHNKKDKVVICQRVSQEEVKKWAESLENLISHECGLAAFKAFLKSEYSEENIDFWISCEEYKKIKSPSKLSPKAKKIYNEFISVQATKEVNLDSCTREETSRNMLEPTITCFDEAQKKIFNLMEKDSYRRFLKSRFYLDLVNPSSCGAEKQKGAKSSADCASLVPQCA
MrgX1 agonist: agonists of human MrgX1 receptor, primary screen, HEK293 cells, Fluo-4 calcium flux | Fluo-4 calcium fluorescence, agonist mode; active compounds read high | 310,000 tested, 0.44% active | Mas-related G-protein coupled receptor member X1 (Homo sapiens), Q96LB2 | B-score at 10 µM;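 active means calcium response B-score plate-corrected fluorescence ratio at least 3 library SD, with starting fluorescence B-score inside 5 SD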
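Assay system: MrgX1-expressing HEK293 cells / Amount: fifteen thousand cells per well / Doses: test compound in the initial addition of three / Timing: cells plated overnight, dye loaded 0.5 h 37 °C, 0.5 h room temperature / Technique: kinetic calcium dye fluorescence, Fluo-4 NW / Control set: positive and negative controls per plate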
RGS4 act: RGS4 potentiators or activators, primary screen, cell-based, HEK293 M3R inducible RGS4, calcium flux. carbachol calcium flux Fluo4; active compounds read low. B-score at 10 µM. 310,000 tested, 0.92% active. AID 463111, 2010;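 active means B-score of the integrated calcium signal more than 4 SD below the library mean, with starting fluorescence not abnormally high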;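 further: negative B-score means reduced calcium response which marks RGS4 activation or potentiation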
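Test system: HEK293 cells with stable M3R and inducible RGS4; also added: carbachol at ECmax as muscarinic agonist stimulus; schedule: dye loading 30 min 37 °C, buffer rest 30 min RT; technique: kinetic calcium fluorescence imaging with Fluo4-AM dye, 2 µM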
Each line names hits and unclear results; the compound was inactive in the other large screens. An excerpt weighted towards active compounds, which were near 3.5% of everything screened.

CCCCc1nc2ccccc2c(=O)n1NC(=O)c1c(O)c2ccccc2n(C)c1=O	MrgX1 antagonist -5.8
COc1c2c(cc3oc(=O)c4c5ccc(O)cc5oc4c13)OC(C)(C)CC2	none
c1ccc(COc2ccc(OCCCCN3CCCC3)cc2)cc1	RGS4 act -8.8
N#Cc1c2ccc(O)cc2n2ccccc12	MrgX1 agonist 46
O=C(Nc1cccc(-n2cccn2)c1)C1CCCN(Cc2ccccc2F)C1 (configuration not stated)	none
O=C1S/C(=C\c2ccc(N3CCOCC3)o2)C(=O)N1c1ccccc1	RGS4 act -7.6
C/C(=N\N=C1\NC(=O)C(CC(=O)Nc2ccc(Cl)cc2)S1)c1ccco1 (configuration not stated)	none
CCOc1ccc(NC(=O)C(NC(=O)C2CCC(C)CC2)C(C)C)cc1 (configuration not stated)	RGS4 act -7
COC(=O)CC1=NN(c2nc3ccccc3s2)C(=O)/C1=C/N(C)C	MrgX1 allo act 15
CC(C)CN(C(=O)COc1ccc(Br)cc1C=O)C1CCS(=O)(=O)C1 (configuration not stated)	none
CCOC(=O)c1c(NC(=O)CSc2c[nH]c3ccccc23)sc2c1CCC2	RGS4 act -7.1
CN(C)CCCN(C(=O)CCS(=O)(=O)c1ccccc1)c1nc2cc3c(cc2s1)OCO3	RGS4 act -8.2
Cc1cc(CNC(=O)Cn2nc(C)c([N+](=O)[O-])c2C)c2ccccc2n1	MrgX1 allo act 9.4
CCCc1nnc(NC(=O)C(=O)NCCN(CC)CC)s1	RGS4 act -7.3 (no result: MrgX1 allo act, MrgX1 antagonist, MrgX1 agonist)
COc1ccc(/C=C/C(=O)Nc2sc3c(c2C(=O)NCc2cccnc2)CCCC3)cc1	RGS4 act -8.72
Cc1cccc(-c2ocnc2C(=O)N2CCN(C(=O)c3cccs3)CC2)c1	none
CC(/C=N/NC(=O)Cc1cccs1)=C\c1ccccc1	none
CCOc1ccccc1NC(=O)CCN1CCN(S(=O)(=O)c2ccc(Br)cc2)CC1	none
CCSc1ccccc1C(=O)N1CCC2(CC1)CC(=O)c1ccccc1O2	none
COc1ccc(-c2csc(=Nc3ccccc3)n2CCO)cc1	MrgX1 allo act 15
COc1cc(C2C(C#N)=C(N)OC3=C2C(=O)CC(C)(C)C3)c([N+](=O)[O-])cc1OC (configuration not stated)	MrgX1 agonist 29
Cc1cc(=O)n2nc(N3CCCC3C(=O)NCCCN3CCCCC3)sc2n1 (configuration not stated)	none
CC(=O)Nc1ccc(NC(=O)C(C)OC(=O)CCCOc2ccc(Cl)cc2C)cc1 (configuration not stated)	MrgX1 antagonist -7.8
CCCCn1nnnc1SCC(=O)NC1CCCCC1	none
CC(=O)Nc1ccc(SCC(=O)OCC(=O)NC(=O)NCc2ccco2)cc1	none
Cc1ccc2c(c1)C1CC(C)(O2)N(c2cccc(C(=O)NC3CCN(Cc4ccccc4)CC3)c2)C(=O)N1 (configuration not stated)	none
CCN(CC)c1ccc(CNc2ccc3c(c2)ncn3CC)cc1	none
Cc1cc(C)nc(N/N=C/C2=C(N3CCOCC3)C(=C\c3ccc(Cl)cc3)/CC2)n1	none
CCOC(=O)CCS(=O)(=O)c1ccc(-c2ccc(S(=O)(=O)CCC(=O)OCC)cc2)cc1	MrgX1 antagonist -7.1
COc1ccc(S(=O)(=O)N2CCCC(C(=O)N3CCOCC3)C2)cc1C (configuration not stated)	none
CCOc1ccc(NC(=O)CN(C)C(=O)CC(NC(=O)c2ccccc2)c2ccccc2)cc1OCC (configuration not stated)	MrgX1 agonist 36
Clc1cccc(-c2nc(NCc3cccnc3)c3ccccc3n2)c1	none
CCOC(=O)CCNC(=O)N1CCCC(Cc2ccccc2)(C(=O)OCC)C1 (configuration not stated)	none
Cc1c(C(=O)N2CCN(Cc3ccc4c(c3)OCO4)CC2)sc2ncnc(N3CCN(c4ccccc4F)CC3)c12	MrgX1 antagonist -5.4
O=C(COC(=O)/C=C/c1ccccc1[N+](=O)[O-])NCC(F)(F)F	MrgX1 antagonist -4.9

Assay outcomes as filed in PubChem.
